From ChEMBL document CHEMBL1156300, “Identification of pyridazino[4,5-b]indolizines as selective PDE4B inhibitors” (Bioorg Med Chem Lett, 2010) come the findings set out here.

As a reminder, the Ki is the dissociation constant of the complex between target and ligand, obtained from inhibition or displacement. For orientation: IC50 means the concentration needed to halve the response being measured.

A value given as a limit tells only on which side of the number the result lay.

Data set [1] has as its target T1, 3',5'-cyclic-AMP phosphodiesterase 4B (Homo sapiens, UniProt Q07343). Nature of the data set: Displacement of [methyl-3H]rolipram from PDE4B3 expressed in CHO cells after 1 hr by scintillation counting. Type of data set: cell-based.
The target of data set [2] is T2, 3',5'-cyclic-AMP phosphodiesterase 4D (Homo sapiens, UniProt Q08499). Nature of the data set: Displacement of [methyl-3H]rolipram from PDE4D4 expressed in CHO cells after 1 hr by scintillation counting. It counts as cell-based.
The nature of data set [3]: Selectivity ratio Ki for PDE4D4 to Ki for PDE4B3. In a few lines:
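Ki ratio, PDE4D over PDE4B, from [3H]-rolipram displacement in CHO lysates expressing PDE4D4 or PDE4B3 (2.5 nM radioligand, 30 °C for 1 h, Cheng–Prusoff Ki).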

Data set [4] concerns the target T1, 3',5'-cyclic-AMP phosphodiesterase 4B. Nature of the data set: Inhibition of PDE4B3 expressed in CHO cells assessed as isoproterenol-induced [125I]cAMP accumulation after 15 mins by scintillation counting. It counts as cell-based.
For data set [5], the target named is T2, 3',5'-cyclic-AMP phosphodiesterase 4D. Nature of the data set: Inhibition of PDE4D4 expressed in CHO cells assessed as isoproterenol-induced [125I]cAMP accumulation after 15 mins by scintillation counting. Type of data set: cell-based. Background: Changes in cAMP serve as a functional read-out for many G protein-coupled receptors.
Data set [6] in a line: Inhibition of PDE1.
Data set [7] is described as follows: Inhibition of PDE2.
A short description of data set [8]: Inhibition of PDE3.
Data set [9] in a line: Inhibition of PDE5.
Data set [10] can be described thus: Inhibition of PDE6.
A short description of data set [11]: Selectivity ratio of IC50 for PDE4A to IC50 for PDE4B3.
The nature of data set [12]: Selectivity ratio of IC50 for PDE4C to IC50 for PDE4B3.
Data set [13] concerns the target Voltage-gated inwardly rectifying potassium channel KCNH2 (Homo sapiens, UniProt Q12809). Nature of the data set: Inhibition of human ERG.

T2 sequence (Q08499 whole entry): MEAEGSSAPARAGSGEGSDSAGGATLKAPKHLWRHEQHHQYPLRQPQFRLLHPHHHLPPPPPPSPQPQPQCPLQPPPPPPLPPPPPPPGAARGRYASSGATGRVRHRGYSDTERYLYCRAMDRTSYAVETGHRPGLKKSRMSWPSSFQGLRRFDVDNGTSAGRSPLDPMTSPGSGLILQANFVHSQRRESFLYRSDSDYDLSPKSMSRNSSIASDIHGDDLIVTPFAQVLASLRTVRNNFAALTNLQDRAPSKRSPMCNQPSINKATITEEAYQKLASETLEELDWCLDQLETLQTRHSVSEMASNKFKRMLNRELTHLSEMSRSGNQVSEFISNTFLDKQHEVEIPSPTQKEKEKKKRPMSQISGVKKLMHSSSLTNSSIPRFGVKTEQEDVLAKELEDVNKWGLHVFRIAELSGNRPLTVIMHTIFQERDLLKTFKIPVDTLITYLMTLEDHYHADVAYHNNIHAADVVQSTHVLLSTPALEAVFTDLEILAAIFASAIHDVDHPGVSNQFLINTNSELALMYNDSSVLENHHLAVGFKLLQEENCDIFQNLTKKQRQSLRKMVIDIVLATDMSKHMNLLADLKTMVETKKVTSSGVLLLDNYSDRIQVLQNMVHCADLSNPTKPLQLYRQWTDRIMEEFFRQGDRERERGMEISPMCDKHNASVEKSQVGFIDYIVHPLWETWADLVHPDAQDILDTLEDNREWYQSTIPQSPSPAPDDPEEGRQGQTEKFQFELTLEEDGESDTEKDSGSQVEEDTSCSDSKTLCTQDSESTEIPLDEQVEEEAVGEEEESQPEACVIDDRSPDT
T1 sequence (Q07343 whole entry): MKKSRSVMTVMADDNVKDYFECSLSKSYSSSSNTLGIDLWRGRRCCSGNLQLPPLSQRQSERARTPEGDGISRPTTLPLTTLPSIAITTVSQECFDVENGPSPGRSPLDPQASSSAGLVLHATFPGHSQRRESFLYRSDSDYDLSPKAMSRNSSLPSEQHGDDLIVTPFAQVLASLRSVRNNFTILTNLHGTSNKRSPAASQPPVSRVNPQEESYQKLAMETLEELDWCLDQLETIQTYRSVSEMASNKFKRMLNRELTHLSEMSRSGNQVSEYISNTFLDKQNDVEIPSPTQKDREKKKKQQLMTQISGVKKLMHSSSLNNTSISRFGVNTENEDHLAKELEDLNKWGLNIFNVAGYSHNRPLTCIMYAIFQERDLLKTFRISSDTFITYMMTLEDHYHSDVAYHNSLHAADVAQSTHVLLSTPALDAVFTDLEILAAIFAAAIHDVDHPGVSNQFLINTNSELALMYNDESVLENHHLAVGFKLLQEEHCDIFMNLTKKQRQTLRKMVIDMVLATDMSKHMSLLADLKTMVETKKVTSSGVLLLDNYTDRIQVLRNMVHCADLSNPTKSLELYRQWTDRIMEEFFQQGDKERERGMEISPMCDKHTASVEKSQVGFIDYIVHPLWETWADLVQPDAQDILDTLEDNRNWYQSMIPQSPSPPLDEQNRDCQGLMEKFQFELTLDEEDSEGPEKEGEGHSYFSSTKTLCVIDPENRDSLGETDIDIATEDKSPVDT
Chain of Voltage-gated inwardly rectifying potassium channel KCNH2 (Q12809 whole entry): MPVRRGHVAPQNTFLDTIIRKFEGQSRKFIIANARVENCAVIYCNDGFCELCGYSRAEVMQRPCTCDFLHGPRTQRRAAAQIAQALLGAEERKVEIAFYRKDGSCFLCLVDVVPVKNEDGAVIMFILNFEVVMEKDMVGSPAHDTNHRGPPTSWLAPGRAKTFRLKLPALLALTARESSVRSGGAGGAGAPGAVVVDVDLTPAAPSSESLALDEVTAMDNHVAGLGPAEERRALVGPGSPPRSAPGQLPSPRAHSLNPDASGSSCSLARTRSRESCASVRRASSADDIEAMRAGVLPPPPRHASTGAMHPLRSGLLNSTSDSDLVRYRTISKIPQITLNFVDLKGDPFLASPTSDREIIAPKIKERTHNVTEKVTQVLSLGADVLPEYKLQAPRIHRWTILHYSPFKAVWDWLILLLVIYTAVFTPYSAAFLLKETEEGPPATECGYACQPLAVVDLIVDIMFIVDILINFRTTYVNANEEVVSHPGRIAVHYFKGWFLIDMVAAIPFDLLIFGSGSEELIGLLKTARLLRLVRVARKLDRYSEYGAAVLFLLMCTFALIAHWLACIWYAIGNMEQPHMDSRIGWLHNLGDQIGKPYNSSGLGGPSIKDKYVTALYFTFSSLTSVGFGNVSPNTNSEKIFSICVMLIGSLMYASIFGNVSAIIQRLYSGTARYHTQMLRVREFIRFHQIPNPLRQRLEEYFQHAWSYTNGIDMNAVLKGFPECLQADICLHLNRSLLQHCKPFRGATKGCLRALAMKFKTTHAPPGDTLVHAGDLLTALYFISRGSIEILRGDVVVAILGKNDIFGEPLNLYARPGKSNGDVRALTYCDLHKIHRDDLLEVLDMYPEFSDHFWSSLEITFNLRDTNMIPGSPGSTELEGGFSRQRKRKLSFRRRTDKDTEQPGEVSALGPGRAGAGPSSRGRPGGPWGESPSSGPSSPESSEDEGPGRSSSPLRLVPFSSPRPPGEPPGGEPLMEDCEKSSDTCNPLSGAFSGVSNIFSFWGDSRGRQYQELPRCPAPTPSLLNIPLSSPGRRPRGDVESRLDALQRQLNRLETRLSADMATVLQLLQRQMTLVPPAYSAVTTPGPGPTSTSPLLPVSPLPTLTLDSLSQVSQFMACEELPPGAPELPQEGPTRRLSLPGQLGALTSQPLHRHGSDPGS

For the compound `CC(=O)N1CCN(CCCNc2nnc(-c3cccc(F)c3)c3c2cc2ccccn23)CC1`, the Ki is 1.9 µM in [1] and greater than 100 µM in data set [2]. The Ratio Ki in data set [3] is greater than 53.
`Cn1cccc1C(=O)N1CCN(CCCNc2nnc(-c3cccc(F)c3)c3c2cc2ccccn23)CC1`: the Ki in data set [1] came out at 5.2 µM; in data set [2] it was 65 µM. The Ratio Ki in data set [3] was 12.
Regarding `Clc1cccc(-c2nnc(NCCCN3CCN(c4ncccn4)CC3)c3cc4ccccn4c23)c1`, the values for the Ki in data set [1] and in data set [2] were 2.01 µM and 14.2 µM, respectively. The Ratio Ki in [3] turned out to be 7.
The matching figures for `Cc1cccc(-c2nnc(NCCCN3CCN(c4ncccn4)CC3)c3cc4ccccn4c23)c1`: 4.3 µM, 54.4 µM and 13.
Turning to `Cc1cc2c(NCCCN3CCN(C(=O)c4ccccn4)CC3)nnc(-c3cccc([N+](=O)[O-])c3)c2n1C`, the Ki in data set [1] was 0.238 µM; in data set [2], 11.5 µM. Besides, the Ratio Ki in data set [3] was 48.
The matching figures for `Cc1cc2c(NCCCN3CCN(C(=O)c4csnn4)CC3)nnc(-c3cccc([N+](=O)[O-])c3)c2n1C`: 0.977 µM, 48.6 µM and 50.
The matching figures for `CCC(=O)N1CCN(CCCNc2nnc(-c3cccc(F)c3)c3c2cc2ccccn23)CC1`: 4.9 µM, greater than 100 µM and greater than 20.
Consider `Cc1cc2c(NCCCN3CCN(C(=O)c4ccnnc4)CC3)nnc(-c3cccc([N+](=O)[O-])c3)c2n1C`, for which the Ki in data set [1] turned out to be 4.44 µM; in [2], 51.2 µM. Also, the Ratio Ki in data set [3] was determined as 12.
For `O=C(c1cnccn1)N1CCN(CCCNc2nnc(-c3cccc([N+](=O)[O-])c3)c3c2cc2ccccn23)CC1`, the Ki was 0.0056 µM in [1] and 0.147 µM in data set [2]. Also, the Ratio Ki in data set [3] is 26. Moreover, the IC50 is 0.389 µM in data set [4]; 4.9 µM in data set [5]; greater than 10 µM in data set [6]; greater than 10 µM in data set [7]; greater than 10 µM in [8]; greater than 10 µM in [9]. Moreover, in data set [10], the IC50 is greater than 10 µM. The Ratio IC50 in data set [11] and in [12] was greater than 5 in each case. For the same compound, the “inhibition (INH)” value in data set [13] was “Active”.
Consider `O=C(c1cnccn1)N1CCN(CCCNc2nnc(-c3ccccc3)c3c2cc2ccccn23)CC1`, for which the Ki is 0.041 µM in [1] and 8.37 µM in data set [2]. Also, in data set [3], the Ratio Ki came out at 205. The IC50 is 6.7 µM in data set [4] and greater than 100 µM in [5].
With `N#Cc1cccc(-c2nnc(NCCCN3CCN(c4ncccn4)CC3)c3cc4ccccn4c23)c1`, the Ki in data set [1] came out at 1.03 µM; in data set [2], 3.35 µM. In [3], the Ratio Ki turned out to be 3.
On the same counts, the results for `Cc1cc2c(NCCCN3CCN(C(=O)c4cnccn4)CC3)nnc(-c3cccc([N+](=O)[O-])c3)c2n1C` are 0.077 µM, 4.44 µM and 58.
For the compound `Fc1cccc(-c2nnc(NCCCN3CCN(c4ncccn4)CC3)c3cc4ccccn4c23)c1`, the figures for the Ki in data set [1] and in [2] were 2.7 µM and 83 µM, respectively. In data set [3], the Ratio Ki worked out at 29.
On to `c1ccc(-c2nnc(NCCCN3CCN(c4ncccn4)CC3)c3cc4ccccn4c23)cc1`, for which the values for the Ki in data set [1] and in data set [2] were 2.6 µM and 59 µM, respectively. Moreover, the Ratio Ki in [3] came to 23. The IC50 in [4] is 13.2 µM; in data set [5], greater than 100 µM.
Take `O=C(c1cccnc1)N1CCN(CCCNc2nnc(-c3cccc(F)c3)c3c2cc2ccccn23)CC1`: the values for the Ki in data set [1] and in data set [2] were 0.413 µM and 19 µM, respectively. Also, the Ratio Ki in [3] amounted to 46.
Turning to `Brc1cccc(-c2nnc(NCCCN3CCN(c4ncccn4)CC3)c3cc4ccccn4c23)c1`, the figures for the Ki in [1] and in data set [2] were 1.44 µM and 17.5 µM, respectively. Also, the Ratio Ki in data set [3] came out at 12.
The matching figures for `O=C(c1ccccc1)N1CCN(CCCNc2nnc(-c3cccc(F)c3)c3c2cc2ccccn23)CC1`: 2.7 µM, 22.2 µM and 8.
On to `Cc1cc2c(NCCCN3CCN(C(=O)c4ccno4)CC3)nnc(-c3cccc([N+](=O)[O-])c3)c2n1C`, for which the Ki is 5.08 µM in data set [1] and greater than 100 µM in data set [2]. In addition, in [3], the Ratio Ki was greater than 20.
`O=[N+]([O-])c1cccc(-c2nnc(NCCCN3CCN(c4ncccn4)CC3)c3cc4ccccn4c23)c1`: the figures for the Ki in data set [1] and in data set [2] were 0.21 µM and 2.4 µM, respectively. Besides, the Ratio Ki in data set [3] came to 11.
As for `O=C(c1ccccn1)N1CCN(CCCNc2nnc(-c3cccc(F)c3)c3c2cc2ccccn23)CC1`, the Ki was 0.241 µM in [1] and 18 µM in data set [2]. For the same compound, the Ratio Ki in data set [3] worked out at 75.
As for `Cc1cc2c(NCCCN3CCN(C(=O)c4cccnc4)CC3)nnc(-c3cccc([N+](=O)[O-])c3)c2n1C`, the Ki in data set [1] worked out at 0.432 µM; in [2] it was 15.3 µM. Besides, the Ratio Ki in data set [3] was 35.
`Cc1cc2c(NCCCN3CCN(C(=O)c4ccncc4)CC3)nnc(-c3cccc([N+](=O)[O-])c3)c2n1C`: the Ki is 52.2 µM in [1] and greater than 100 µM in data set [2]. Further, the Ratio Ki in [3] was greater than 2.
For `Cc1cc2c(NCCCN3CCN(C(=O)c4cncs4)CC3)nnc(-c3cccc([N+](=O)[O-])c3)c2n1C`, the Ki is 0.222 µM in data set [1] and 12.7 µM in data set [2]. Further, in data set [3], the Ratio Ki came out at 57.
Turning to `Cc1cc2c(NCCCN3CCN(C(=O)c4ncccn4)CC3)nnc(-c3cccc([N+](=O)[O-])c3)c2n1C`, the Ki in data set [1] is 1 µM; in [2] it was greater than 100 µM. Also, in data set [3], the Ratio Ki is greater than 100.
The matching figures for `O=C(C1CCCC1)N1CCN(CCCNc2nnc(-c3cccc(F)c3)c3c2cc2ccccn23)CC1`: 14 µM, 61 µM and 4.
